E coli Lon inh = inhibitors of E. coli Lon protease, primary screen, biochemical, fluorescence polarization | purified E. coli Lon protease | AID 602123, 2011 | inhibition, % at 7.94 µM | P0A9M0 | 360,000 compounds, 0.42% hits; in the data active = inhibition above about 13%, passing the limit was not always enough;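 also: 0% = enzyme with probe and DMSO and 100% = no enzyme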
Target sequence (P0A9M0 whole entry, looked up): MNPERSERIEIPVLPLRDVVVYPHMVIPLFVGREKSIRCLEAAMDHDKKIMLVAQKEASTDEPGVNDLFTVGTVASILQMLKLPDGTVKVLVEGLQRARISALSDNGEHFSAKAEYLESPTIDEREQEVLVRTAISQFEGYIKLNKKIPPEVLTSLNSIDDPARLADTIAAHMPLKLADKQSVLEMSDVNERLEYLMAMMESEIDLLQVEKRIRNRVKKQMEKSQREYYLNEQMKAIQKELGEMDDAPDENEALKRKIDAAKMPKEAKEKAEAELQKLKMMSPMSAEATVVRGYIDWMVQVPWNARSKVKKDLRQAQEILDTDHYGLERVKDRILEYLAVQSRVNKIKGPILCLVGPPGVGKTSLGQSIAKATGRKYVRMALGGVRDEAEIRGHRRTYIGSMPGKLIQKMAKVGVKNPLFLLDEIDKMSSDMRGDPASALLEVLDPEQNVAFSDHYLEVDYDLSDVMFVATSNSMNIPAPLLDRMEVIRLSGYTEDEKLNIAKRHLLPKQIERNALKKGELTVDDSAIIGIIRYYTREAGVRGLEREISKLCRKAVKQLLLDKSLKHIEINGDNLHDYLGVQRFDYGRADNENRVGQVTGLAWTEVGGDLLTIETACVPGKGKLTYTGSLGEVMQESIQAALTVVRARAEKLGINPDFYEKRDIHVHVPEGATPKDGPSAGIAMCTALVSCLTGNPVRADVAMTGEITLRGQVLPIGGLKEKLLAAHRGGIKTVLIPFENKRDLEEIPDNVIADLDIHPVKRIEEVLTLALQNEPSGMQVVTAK
SKN-1 block = suppressors of acrylamide-induced Pgst-4::GFP reporter in worms, primary screen, SKN-1 inhibitor project, whole organism, uHTS, GFP/RFP fluorescence ratio, strain VP596 | C. elegans VP596 Pgst-4::GFP/RFP ratio, 24 h | inhibition, % at 21.8 µM | 360,000 compounds, 0.49% hits | AID 624304, 2012;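 active = interference check ratio from 0.5 to 1.5 plus GFP to RFP signal ratio inhibition reaching or exceeding a fixed threshold, cut at about 30% in these data, passing the limit was not always enough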
TbMetRS inhib = T. brucei MetRS inhibitors, primary screen, biochemical, luminescence | 360,000 compounds, 0.4% hits | inhibition, % at 11.9 µM | purified T. brucei MetRS, ATP depletion, Kinase-Glo luminescence | methionyl-tRNA synthetase (Trypanosoma brucei brucei) | AID 624268, 2012;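 active = inhibition above a per-plate cutoff of the control wells' mean inhibition plus 3 SD, cut at about 5.5% in these data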;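 also: 0% = DMSO wells median and 100% = median of wells with control inhibitor compound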
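Measured by: Kinase-Glo luciferase luminescence reporting remaining unconsumed ATP. Material: purified T. brucei MetRS enzyme. Doses: 11.9 µM compound single dose, 0.9% DMSO. Medium: HEPES buffer containing pyrophosphatase, BSA, spermine, DTT. Times: 15 min preincubation, 2 h reaction, all 25 °C. Reagent: methionine, ATP and bulk E. coli tRNA.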
hiPSC survival = enhancers of single-cell hiPSC survival, primary screen, ATPlite luminescence | 360,000 compounds, 0.044% hits | 100% = ROCK inhibitor wells, 0% = DMSO | survival enhancement, % at 20 µM; in the data active = survival enhancement above about 18%;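 also: cells exposed to compounds for 16 hours before the ATP read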
PREPL inh = PREPL enzyme inhibitors, primary screen, biochemical, fluorescence polarization | Prolyl endopeptidase-like (Homo sapiens), Q4J6C6 | recombinant PREPL, fluorescence polarization activity-based probe | inhibition, % at 5.96 µM | 320,000 compounds, 0.68% hits;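 also: 0% = enzyme with DMSO and 100% = wells lacking enzyme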
MT1-MMP act inh = blockers of MT1-MMP proenzyme processing, primary screen, HT1080 RFP-PRO-GFP cells, GFP/RFP fluorescence. Matrix metalloproteinase-14 (Homo sapiens), P50281. GFP/RFP ratio fluorescence, overnight; percent of plate control window, DMSO zero. GFP/RFP ratio change, % at 20 µM. 360,000 compounds, 0.061% hits;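 active = GFP/RFP ratio change of at least 30% with cell ATP level not reduced by more than half and red fluorescence within 50% of control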
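Assay system: HT1080 RFP-PRO-GFP cells | Dosing: 20 µM single dose, 1% DMSO | Incubation: Cells overnight before dosing, compound overnight, 37 °C, 5% CO2 | Evaluation: GFP/RFP fluorescence ratio | Control set: DMSO-only wells and HT1080 RFP-L50D-GFP cell wells as references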
PREPL inh cf = human PREPL enzyme inhibitors, confirmation, biochemical, fluorescence polarization; shares compounds with PREPL inh; recombinant PREPL, fluorescence polarization activity probe; inhibition, % at 5.96 µM; 2,000 compounds, 67% hits; AID 2803, 2010;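 also: 0% = protein with DMSO and 100% = wells lacking protein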
Starred values were filed as active, the others as inactive; . = no result shown; ! = not active in a repeat. In the library only some 1.8% were active in any assay of this set; here they are far more common. Rule as the data show it, unless noted: active = inhibition above about 43%; inactive = the rest.

SMILES | E coli Lon inh | SKN-1 block | TbMetRS inhib | hiPSC survival | PREPL inh | MT1-MMP act inh | PREPL inh cf
C[C@H](CO)N1C[C@H](C)[C@@H](CN(C)S(C)(=O)=O)Oc2c(NC(=O)Cc3ccccc3)cccc2C1=O | -7 | 5 | 0 | -2 | 0 | 1 | .
Cc1cc(NC(=O)CN2CCN(C/C=C/c3ccccc3)CC2)c([N+](=O)[O-])cc1C | 2 | -9 | 0 | -1 | 12 | -4 | .
CC1CN(C(=O)COC(=O)c2ccc3ncsc3c2)CC(C)O1 (centres undefined) | 0 | 8 | 0 | 0 | 1 | -4 | .
CCc1ccc(OCC(=O)Nc2ccc(N3CCN(C(=O)c4ccccc4)CC3)cc2)cc1 | -17 | -11 | -1 | 0 | 58* | 5 | 56*
CC(=O)Oc1ccc2c(c1)Oc1cc(OC(C)=O)ccc1C21OC(=O)c2ccccc21 | . | 52 | 1 | -2 | 95* | -8 | 112*
CCCNCc1nnc(-c2ccccc2Cl)o1 | -1 | 1 | 1 | -1 | -8 | 0 | .
COc1ccc(CNC(=O)Cc2c(C(=O)O)[nH]c3ccccc23)c(OC)c1 | 3 | 35 | 0 | 1 | 126* | 0 | 3
CCn1c(C)nc2cc(C(=O)N/N=C/c3cccc(O)c3O)ccc21 | 11 | 3 | 1 | -1 | 45* | -1 | 39
Cn1nnc(NC(=O)c2cccc([N+](=O)[O-])c2)n1 | -4 | -8 | 0 | 0 | 5 | 0 | .
CCCCC1=CC2=C(c3ccco3)C(=O)C(C)(OC(=O)c3ccc(OC)cc3)C(=O)C2=CN1Cc1ccccc1 (centres undefined) | -17 | 6 | 0 | 2 | 14 | -18 | .
COc1cc(/C=C/[N+](=O)[O-])ccc1OC(=O)/C=C/c1ccc(F)cc1 | -4 | -6 | -1 | 2 | 47* | 3 | 46*
CN(C)c1ccc(C(CNC(=O)COc2ccc(Cl)cc2)N2CCCC2)cc1 (centres undefined) | 9 | 11 | -1 | -1 | 67* | -1 | 53*
Cn1cccc1CC(=O)NNC(=O)Nc1ccc(Cl)cc1 | -4 | -8 | 0 | 7 | -1 | -3 | .
C#CCOCCOCCOCCNc1nc(N2CCN(C(=O)[C@H]([C@@H](C)CC)n3cc([C@@H](N)Cc4ccc(O)cc4)nn3)CC2)nc(N2CCN(C(=O)[C@H](Cc3cc4ccccc4[nH]3)n3cc([C@@H](N)CC(C)C)nn3)CC2)n1 | -16 | 18 | 0 | -2 | 58* | 0 | 59*
Cc1sc2ncnc(N/N=C/c3ccccc3O)c2c1C | -20 | 0 | -2 | -1 | 66* | 4 | 65*
CC1(C)CC(=O)C(C(=O)c2ccccc2)C(=O)C1Cl (centres undefined) | 0 | -3 | 0 | 0 | -6 | -2 | .
CCN(CC)c1ccc(N=Cc2ccc([N+](=O)[O-])o2)cc1 | -7 | 10 | 0 | -3 | 22 | 6 | .
c1ccc2c(c1)oc1c(N3CCN(Cc4ccc5c(c4)OCO5)CC3)ncnc12 | 0 | 12 | 4 | 5 | . | 3 | .
Cc1ccccc1OCC(O)Cn1c(=N)n(CCN2CCOCC2)c2ccccc21 (centres undefined) | 0 | -18 | -2 | 1 | 56* | -9 | 45*!
CC1CCCCN1S(=O)(=O)c1cccc2cccnc12 (centres undefined) | -4 | 15 | -1 | -2 | -5 | 0 | .
O=C(O)c1ccc(NC2=C/C(=N/S(=O)(=O)c3cccs3)c3ccccc3C2=O)cc1 | 8 | -3 | 1 | -3 | . | 5 | .
CCC[C@@H](CN1CCC[C@H]1CN1C(N)=NC[C@H]1CC(C)C)N1C[C@@H]([C@H](C)CC)N(CCc2ccc(Cl)c(Cl)c2)C1=N | -10 | -9 | -2 | 2 | 52* | 3 | 40
O=C(C[C@@H]1C/C=C\C[C@@H](Cc2ccc(F)cc2)C(=O)OC[C@@H]2CCCN2C1=O)N[C@H](CO)Cc1ccccc1 | -3 | 11 | 0 | -1 | 48* | 3 | 54*
COc1cc(NC(=O)c2ccc(COc3ccccc3Br)o2)cc(OC)c1OC | -18 | 4 | 0 | 2 | 44* | 9 | 40
COc1ccc(CCNc2nc(-c3sc(N)nc3C)cs2)cc1OC | -15 | 11 | 0 | 1 | 43* | -7 | 22
SMILES | E coli Lon inh | SKN-1 block | TbMetRS inhib | hiPSC survival | PREPL inh | MT1-MMP act inh | PREPL inh cf
NC(=O)c1cc[n+](CC(=O)c2ccc(NC(=O)c3ccccc3)cc2)cc1 | 1 | 2 | -1 | 0 | 9 | 0 | .
CCNc1c2c3c(cccc3n(C)c1=O)C(=O)c1ccccc1-2 | . | . | . | . | 69* | . | 54*
COc1ccc(C2CC(C(F)(F)F)n3nc(C(=O)Nc4ccc5c(c4)OCO5)cc3N2)cc1 (centres undefined) | -2 | -3 | -1 | 1 | 49* | -1 | 38
COC(=O)C1=C(NC(=O)COc2ccc3ccccc3c2)CCS1 | -1 | 3 | 0 | 3 | 58* | -1 | 41
CCCCCCCCCCn1c2c(c(=N)c3c1CCC3)CCC2 | 0 | 33 | 0 | -5 | 44* | -26 | 44*
O=C(Nc1ccc(Cl)cn1)Nc1ccccc1F | -7 | 12 | 0 | -1 | -20 | -2 | .
N#Cc1cc(C#N)c(SCC(=O)N2CC(=O)Nc3ccccc32)nc1N | -31 | 5 | 0 | 0 | 46* | -13 | 38
CCN(CC)c1ccc(-n2cc3c(=O)n(C)c(=O)n(C)c3c2)cc1 | -2 | 8 | -1 | -3 | 49* | -4 | 48*
C#CCOCCOCCOCCNc1nc(N2CCN(C(=O)CCCCCCCCCCNC(=O)[C@@H](CCC(=O)O)n3cc(CCCCCN)nn3)CC2)nc(N2CCN(C(=O)CCCCCCCCCCNC(=O)[C@H](CO)n3cc(CCCCCN)nn3)CC2)n1 | -6 | -4 | 0 | 0 | 46* | 5 | 31
OCC[C@@H]1C[C@H](O)[C@@H](O)[C@]2(OCCc3cc(Cl)ccc32)O1 | -2 | 4 | 0 | 2 | . | 0 | .
COc1ccc(C(=O)Nc2ccc3nc(N4CCN(C)CC4)cc(C)c3c2)c(OC)c1 | -3 | 8 | 0 | 0 | 48* | -10 | 43
O=C(c1ccccc1)c1coc2ccc(O)c(CN3CCOCC3)c12 | -5 | 13 | 0 | -1 | 43* | 0 | 44*
O=C1c2ccccc2C(=O)c2c1cccc2N1CCCC1 | 2 | 31 | -1 | 1 | 37 | 25 | .
Cc1nn(-c2ccccc2)c(Cl)c1/C=N/Nc1ccc(S(=O)(=O)Nc2ccccc2C(=O)O)cc1[N+](=O)[O-] | -5 | 3 | -1 | 1 | 38 | 17 | .
CC1=C(C(=O)N(C)C)CC(CC(=O)NCCc2ccccn2)C(=O)N1Cc1ccccc1 (centres undefined) | -4 | -4 | -2 | 8 | . | 3 | .

High-throughput results as filed in PubChem.
